# Test results: paper PMC3406685 (The Journal of Biological Chemistry, 2012)
# Entries after “also recorded” stand apart in the source; their conditions may differ.
# How the values were obtained:
# [1] = tested on: Rugli cells (α1β1); assay: Real-time Rugli cell adhesion; format: cell-based, rat; conditions: xCELLigence
# [2] = tested on: PC12 cells (α1β1); assay: Real-time PC12 cell adhesion using xCELLigence; format: cell-based, rat; conditions: for PC12 cell adhesion (cell index), in words: […] 10^4 cells/well, 2 mM Mg^2+; for PC12 cell adhesion (cell index), in words / PC12 cell adhesion in presence of EDTA: 2 h; for PC12 cell adhesion in presence of EDTA: 2 mM EDTA; for PC12 cell adhesion relative to II-27: Mg^2+, % of the level attained with II-27, four independent experiments
# [3] = tested on: α2β1; conditions: cited from earlier work; for affinity for α2β1, in words: ref [37], [38]; for affinity for the α2 I domain, in words: ref [39], [46]
# [4] = tested on: recombinant human α2 I domain; assay: SPBA, wild-type α2 I domain to coated peptides; format: binding; conditions: 0.1 μg protein/well, four independent experiments
# [5] = tested on: C2C12-α2^+ cells (human α2β1); assay: Real-time adhesion of C2C12-α2^+ cells; format: cell-based, mouse cells expressing human α2β1; conditions: xCELLigence; 25,000 cells/well, 2 h; GPP10 control
# [6] = tested on: C2C12-α11^+ cells (human α11β1); assay: Real-time adhesion of C2C12-α11^+ cells; format: cell-based, mouse cells expressing human α11β1; conditions: xCELLigence; 25,000 cells/well, 2 h; GPP10 control
# [7] = tested on: parental C2C12 cells lacking collagen-binding integrins; assay: Adhesion of parental C2C12 cells; format: cell-based, mouse; conditions: real-time adhesion, GPP10 control
# [8] = tested on: α1β1; conditions: cited from earlier work; for preference of α1β1 and α10β1 among collagens, in words: ref [28], [29]
# [9] = tested on: α1β1-expressing Rugli cells; conditions: ref [54]; cited from earlier work
# [10] = tested on: recombinant human α1 I domain; assay: Solid-phase binding assay; conditions: conclusion from all data together
# [11] = tested on: constitutively active E317W α1 I domain; assay: SPBA, constitutively active E317W α1 I domain to coated peptides; format: binding; conditions: 0.1 μg protein/well, four independent experiments
# [12] = tested on: constitutively active E318W α2 I domain; assay: SPBA, constitutively active E318W α2 I domain to coated peptides; format: binding; conditions: 0.1 μg protein/well, four independent experiments
# Method in brief: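 GST-tagged I domain (0.1 μg/well) added to triple-helical peptides coated at 10 μg/ml (1 h, 22 °C), blocked 1 h with TBS/50 mg/ml BSA. Binding 1 h at room temperature in TBS/1 mg/ml BSA with 2 mM MgCl₂ or EDTA. Detected with HRP anti-GST (1:10,000, 1 h) and TMB colour. Mean ± S.E. of four independent experiments, each in triplicate.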
compound,measurement,setting,value
"CCCCCCCCCCCCCC(=O)O[C@@H]1[C@@H](C)[C@@]2(O)[C@@H](C=C(CO)C[C@]3(O)C(=O)C(C)=C[C@@H]23)[C@@H]2C(C)(C)[C@]12OC(C)=O [PMA, phorbol 12-myristate 13-acetate, reference compound]",Effect of PMA treatment on Rugli cell adhesion,"[1]; 1 μM PMA, 30 min",increased both the rate of onset of adhesion and the peak cell index
GAOGER,"PC12 cell adhesion (cell index), in words",[2]; xCELLigence,Moderate binding
GASGER,"affinity for α2β1, in words",[3],"intermediate or low affinity, which increased upon cell activation"
GDQGVOGEAGAO [II-27-B],PC12 cell adhesion in presence of EDTA,[2]; xCELLigence,no adhesion was observed in the presence of EDTA
same,PC12 cell adhesion relative to II-27,[2]; xCELLigence,~40%
same,"adhesion of wild-type α2 I domain, in words",[4],did not bind
same,"C2C12-α2^+ cell adhesion, in words",[5],None of these cells showed any specific binding
same,"C2C12-α11^+ cell adhesion, in words",[6],None of these cells showed any specific binding
same,"parental C2C12 cell adhesion, in words",[7],None of these cells showed any specific binding
GFPGEN,"α1β1 selectivity / α1 I domain affinity, in words","[8]; expressed within Streptococcus pyogenes collagen-like molecules, ref [40]",selective ligand for α1β1; also recorded: higher affinity for the α1 I domain compared with GFPGER
GFPGER,"PC12 cell adhesion (cell index), in words",[2]; xCELLigence,weak binding (lower compared with GFOGER)
same,"affinity for the α2 I domain, in words",[3],high or moderate affinity motifs for the α2 I domain
same,"ligand quality for α1β1-expressing Rugli cells, in words",[9],poor ligand for α1β1-expressing Rugli cells
GKOGDQGVOGEAGAO [II-27-C],PC12 cell adhesion in presence of EDTA,[2]; xCELLigence,no adhesion was observed in the presence of EDTA
same,PC12 cell adhesion relative to II-27,[2]; xCELLigence,~40%
same,"PC12 cell adhesion (cell index), in words",[2]; xCELLigence,no greater than to GVOGEA
same,"adhesion of wild-type α2 I domain, in words",[4],did not bind
same,"C2C12-α2^+ cell adhesion, in words",[5],None of these cells showed any specific binding
same,"C2C12-α11^+ cell adhesion, in words",[6],None of these cells showed any specific binding
same,"parental C2C12 cell adhesion, in words",[7],None of these cells showed any specific binding
GLKGEN,"PC12 cell adhesion (cell index), in words",[2]; xCELLigence,only slight activity
GLOGEA,"affinity for the α2 I domain, in words",[3],high or moderate affinity motifs for the α2 I domain
GLOGER,"affinity for the α1 I domain versus α2 I domain, in words","[8]; ref [37], [38]",relatively higher affinity for the α1 I domain than for the α2 I domain
GLSGER,"affinity for α2β1, in words",[3],"intermediate or low affinity, which increased upon cell activation"
GMOGER,"PC12 cell adhesion (cell index), in words",[2]; xCELLigence,Moderate binding
same,"affinity for the α2 I domain, in words",[3],high or moderate affinity motifs for the α2 I domain
GPOGPOGEGGKOGDQGVOGEAGAOGV [II-27],"overall α1β1 recognition / selectivity, in words",[10],new α1β1-binding activity
same,Increase of PC12 cell binding upon substitution of Mg^2+ with Mn^2+,"[2]; real-time binding assay, Mn^2+ vs Mg^2+ (data not shown)",65%
same,"PC12 cell adhesion, comparison of selected peptides (Fig. 7)","[2]; xCELLigence, 25,000 cells/well, mean cell index after 2 h, three experiments",bound most strongly to III-7 and then to II-27 and II-28
same,"adhesion of wild-type α2 I domain, in words",[4],did not bind
same,"adhesion of active E317W α1 I domain, in words",[11],E317W but not E318W bound strongly
same,"adhesion of active E318W α2 I domain, in words",[12],E317W but not E318W bound strongly
same,"Rugli cell adhesion without activation, in words",[1]; control Rugli cells,moderate ligand for α1β1
same,"C2C12-α2^+ cell adhesion, in words",[5],None of these cells showed any specific binding; also recorded: did not bind
same,"C2C12-α11^+ cell adhesion, in words",[6],None of these cells showed any specific binding; also recorded: did not bind
same,"parental C2C12 cell adhesion, in words",[7],None of these cells showed any specific binding
GQRGER,"affinity for α2β1, in words",[3],"intermediate or low affinity, which increased upon cell activation"
GROGER,"PC12 cell adhesion (cell index), in words",[2]; xCELLigence,only slight activity
same,"affinity for the α2 I domain, in words",[3],high or moderate affinity motifs for the α2 I domain
GSOGEN,"overall α1β1 recognition / selectivity, in words",[10],displays little activity
collagen IV: monomeric pepsin-digested human collagen IV (C-5533) [reference compound],"preference of α1β1 and α10β1 among collagens, in words",[8],preferentially bind collagen types IV and VI over fibrillar collagens
same,"affinity of α1β1 for collagen IV, in words",[8]; ref [30],high affinity
collagen VI: collagen type VI,"preference of α1β1 and α10β1 among collagens, in words",[8],preferentially bind collagen types IV and VI over fibrillar collagens
